Data set [1] is described as follows: Genotoxicity in CHO-WBL cells assessed as chromosome aberration at 90 to 397.1 ug/ml measured after 20 hrs in presence of S9 fraction by Giemsa staining based. In kind it is toxicity, subcellular, Cricetulus griseus. Particulars: chinese hamster, s9, 20 h, dose 90-397.1 µg/ml. An outline of the steps: (§1)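 CHO-WBL cells in McCoy's 5A with 10% FBS, seeded 20-24 h before treatment. Compound in DMSO, with or without serum-free S-9 mix. Treatment either 3 h, then HBSS wash and 17 h further culture, or 20 h; harvest at 20 h from treatment start. Colcemid 0.1 μg/mL for the final 2 h, hypotonic KCl, methanol:acetic acid fixation, Giemsa stain. 300 metaphases per concentration (150 per duplicate flask) scored.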

A short description of data set [2]: Toxicity in female Sprague-Dawley rat assessed as change in mean corpuscular hemoglobin at 150 mg/kg/day, po administered for 4 weeks followed by 2 week recovery period (Rvb =18.5 +/- 0.6 pg). The class given is organism-based. Particulars: in vivo, 672 h.
A short description of data set [3]: Clearance in Balb/c mouse at 2.5 mg/kg, iv by LC-MS/MS analysis. The class given is ADME, organism-based. The following applies: in vivo. In short, it runs like this:
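Female BALB/c mice (20–25 g), five per route. Oral dose 25 mg/kg in 0.5% carboxymethyl cellulose; i.v. dose 2.5 mg/kg in 10% DMSO/physiological saline. Blood sampled 5 min–72 h after p.o. and 2 min–48 h after i.v. Analyte quantified by LC/MS/MS (ESI positive, C18, isocratic methanol/water). Parameters from non-compartmental analysis.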

Data set [4] can be described thus: Toxicity in female Sprague-Dawley rat assessed as change in mean corpuscular hemoglobin at 450 mg/kg/day, po administered for 4 weeks followed by 2 week recovery period (Rvb =18.5 +/- 0.6 pg). The class given is organism-based. The following applies: in vivo, 672 h.
Data set [5] can be described thus: Genotoxicity in CHO-WBL cells assessed as chromosome aberration at 20 to 150 ug/ml measured after 20 hrs in absence of S9 fraction by Giemsa staining based. The following applies: chinese hamster, dose 20-150 µg/ml. The class given is toxicity, cell-based, Cricetulus griseus. An outline of the steps:
as §1

The nature of data set [6]: Toxicity in female Sprague-Dawley rat assessed as change in hemoglobin count at 450 mg/kg/day, po administered for 4 weeks followed by 2 week recovery period (Rvb =136 +/- 7 g/L). In kind it is organism-based. Particulars: in vivo, 672 h.
The nature of data set [7]: Toxicity in male Sprague-Dawley rat assessed as change in mean corpuscular volume at 50 mg/kg/day, po administered for 4 weeks followed by 2 week recovery period (Rvb =57.5 +/- 2.0 fL). The following applies: in vivo, 672 h. The class given is organism-based.
The nature of data set [8]: Toxicity in female Sprague-Dawley rat assessed as change in red blood cell count at 150 mg/kg/day, po administered for 4 weeks followed by 2 week recovery period (Rvb =7.32 +/- 0.20 10^12/L). The class given is organism-based. Particulars: in vivo, 672 h.
A short description of data set [9]: Toxicity in male Sprague-Dawley rat assessed as changes in neuropsychic symptoms at 50 to 450 mg/kg/day, po administered for 4 weeks followed by 2 week recovery period measured during last 24 hrs of recovery period. In kind it is organism-based. Particulars: in vivo, 672 h, dose 50-450 mg/kg/day. An outline of the steps: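 SD rats aged 6-7 weeks, 12 male and 12 female per group, in four groups: vehicle control, 50, 150 and 450 mg/kg/day. Dosing was oral, once daily, for 4 weeks, then a 2-week recovery period. Clinical symptoms were observed starting before administration. 8 per sex were dissected after the last dose and the remaining 4 per sex after 14 days of recovery.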

Data set [10] can be described thus: Toxicity in male Sprague-Dawley rat assessed as change in mean corpuscular volume at 150 mg/kg/day, po administered for 4 weeks followed by 2 week recovery period (Rvb =57.5 +/- 2.0 fL). In kind it is organism-based. Particulars: in vivo, 672 h.
A short description of data set [11]: Toxicity in male Sprague-Dawley rat assessed as histopathological changes at 50 to 450 mg/kg/day, po administered for 4 weeks measured post last dose. The class given is organism-based. Particulars: in vivo, 672 h, dose 50-450 mg/kg/day.
A short description of data set [12]: Toxicity in male Sprague-Dawley rat assessed as change in mean corpuscular hemoglobin at 450 mg/kg/day, po administered for 4 weeks followed by 2 week recovery period (Rvb =18.3 +/- 0.4 pg). The class given is organism-based. Particulars: in vivo, 672 h.
Data set [13] can be described thus: Toxicity in male Sprague-Dawley rat assessed as changes in neuropsychic symptoms at 50 to 450 mg/kg/day, po administered for 4 weeks measured during last 24 hrs of treatment period. In kind it is organism-based. The following applies: in vivo, 672 h, dose 50-450 mg/kg/day.
Data set [14] in a line: Toxicity in male Sprague-Dawley rat assessed as histopathological changes in bone marrow at 450 mg/kg/day, po administered for 4 weeks followed by 2 week recovery period. The class given is organism-based. Particulars: in vivo, 672 h.
A short description of data set [15]: Toxicity in female Sprague-Dawley rat assessed as body weight loss at 50 to 450 mg/kg/day, po administered for 4 weeks followed by 2 week recovery period measured at 1 week interval. In kind it is organism-based. The following applies: in vivo, 672 h, dose 50-450 mg/kg/day. An outline of the steps:
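SD rats, 6-7 weeks, 12 male and 12 female per group. Oral dosing once daily at 50, 150 or 450 mg/kg/day or vehicle for 4 weeks, then 2-week recovery. 8 per sex dissected after last dose, remaining 4 per sex after 14-day recovery. Body weight, urine, food intake and clinical signs monitored.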

Data set [16] in a line: Toxicity in male Sprague-Dawley rat assessed as change in lymphocyte level at 50 mg/kg/day, po administered for 4 weeks followed by 2 week recovery period (Rvb =77.4 +/- 3.7 %). In kind it is organism-based. The following applies: in vivo, 672 h.
Data set [17] in a line: Toxicity in male Sprague-Dawley rat assessed as change in neutrophil level at 50 mg/kg/day, po administered for 4 weeks followed by 2 week recovery period (Rvb =15.9 +/- 3.4 %). In kind it is organism-based. The following applies: in vivo, 672 h.
Data set [18] is described as follows: Toxicity in male Sprague-Dawley rat assessed as change in reticulocyte level at 450 mg/kg/day, po administered for 4 weeks followed by 2 week recovery period (Rvb =2.48 +/- 0.34 %). The class given is organism-based. Particulars: in vivo, 672 h.
For data set [19], the target named is T1, Cytochrome P450 1A2 (Homo sapiens, UniProt P05177).
T1 sequence (P05177 whole entry): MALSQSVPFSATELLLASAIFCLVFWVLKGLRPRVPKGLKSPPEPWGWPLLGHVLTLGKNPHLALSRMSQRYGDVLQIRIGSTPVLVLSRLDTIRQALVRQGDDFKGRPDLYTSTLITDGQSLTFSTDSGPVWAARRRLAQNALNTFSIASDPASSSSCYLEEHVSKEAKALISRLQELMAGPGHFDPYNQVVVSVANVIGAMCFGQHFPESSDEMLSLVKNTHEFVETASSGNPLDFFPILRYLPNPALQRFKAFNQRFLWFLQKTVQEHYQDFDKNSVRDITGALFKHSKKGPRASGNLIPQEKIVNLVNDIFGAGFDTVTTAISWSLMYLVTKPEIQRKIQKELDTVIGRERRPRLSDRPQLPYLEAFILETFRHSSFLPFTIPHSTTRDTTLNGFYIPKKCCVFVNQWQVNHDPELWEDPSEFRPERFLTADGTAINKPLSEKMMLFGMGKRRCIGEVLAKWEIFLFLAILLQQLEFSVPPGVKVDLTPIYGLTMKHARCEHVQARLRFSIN
In words: Inhibition of CYP1A2 in human liver microsomes after 20 mins by LC-MS/MS analysis. The class given is ADME. An outline of the steps:
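Human liver microsomes (0.2 mg/mL) in phosphate buffer, 20 min incubation with compound at 0.1-50 μM alongside isoform-specific substrates and a positive control. Substrate remaining monitored by LC-MS/MS at each concentration; IC50 derived.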
For orientation: Liver microsomes are a subcellular fraction often used to study metabolism.

Some results are limits rather than exact numbers.

`CC(=O)NC[C@@H]1OC(=O)N2c3cc(F)c(N4CC[S+]([O-])CC4)cc3OC[C@@H]12`: the Activity result in data set [1] is reported as “Non-Toxic”.
For `CC(=O)NC[C@@H]1OC(=O)N2c3cc(F)c(N4CCSCC4)cc3OC[C@@H]12`, the Activity is 18.8 pg in data set [2]; 18.7 pg in data set [4]; “Non-Toxic” in [5]; 122 g/L in data set [6]; 59.7 fL in data set [7]; 6.61 10^12/L in [8]. In addition, the Activity entry was “Non-Toxic” in data set [9]; 58.5 fL in data set [10]; “Non-Toxic” in data set [11]; 18.7 pg in data set [12]; “Non-Toxic” in data set [13]; “Non-Toxic” in data set [14]. Moreover, the Activity entry was “Non-Toxic” in data set [15], 82% in data set [16], 13% in data set [17] and 2.99% in [18]. In addition, the clearance in [3] is 36.5 mL/min/kg. The compound also gave an IC50 in [19] above 50 µM.

For orientation: clearance means a measure of how efficiently the substance is removed, as volume per time. In general, IC50 refers to the midpoint of a concentration-inhibition curve. A high value points to lower potency.
